LGR2 antag = blocks bursicon-induced cAMP signaling via Drosophila LGR2; 0.35% of 380,000 active; AID 720647; HEK293 LGR2, CRE-luciferase, bursicon-stimulated, 4 h; inhibition, % at 9.99 µM;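 active means drop in luminescence signal, shown as inhibition above about 50% in the replicate tests, limit read from the data, passing the limit was not always enough; inconclusive means probably only some replicates passing the limit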;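 further: agonist challenge used bursicon conditioned medium at about half maximal strength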
Ecoli rRNA inh = inhibits bacterial ribosomal RNA function over humanized ribosomes | E. coli WT GFP vs humanized-ribosome RFP mutants, fluorescence, 24 h; active compounds read low; DMSO median 0, no signal -100 | GFP signal change (wild-type ribosome), % (no concentration beside the values) | 1.6% of 350,000 active | AID 720706;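 active means significant combined selectivity score with lowered wild-type GFP, culture density cut under 30%, mutant RFP and density less affected; inactive means any of these conditions unmet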
E-sel inducer = E-selectin induction on HUVECs | HUVEC E-selectin immunofluorescence imaging; normalized: neutral wells 0, TNF-alpha wells 100 | activation, % at 7.58 µM | 0.37% of 260,000 active | AID 686992;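 active means mean E-selectin-positive cell signal at least 10% of the positive control, reached in at least 60% of replicates, without over 20% cell loss; inconclusive means no rule given, readout overlaps actives, possibly toxicity-flagged; inactive means the rest, including those meeting only one limit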
Target sequence (P16581 whole entry, looked up): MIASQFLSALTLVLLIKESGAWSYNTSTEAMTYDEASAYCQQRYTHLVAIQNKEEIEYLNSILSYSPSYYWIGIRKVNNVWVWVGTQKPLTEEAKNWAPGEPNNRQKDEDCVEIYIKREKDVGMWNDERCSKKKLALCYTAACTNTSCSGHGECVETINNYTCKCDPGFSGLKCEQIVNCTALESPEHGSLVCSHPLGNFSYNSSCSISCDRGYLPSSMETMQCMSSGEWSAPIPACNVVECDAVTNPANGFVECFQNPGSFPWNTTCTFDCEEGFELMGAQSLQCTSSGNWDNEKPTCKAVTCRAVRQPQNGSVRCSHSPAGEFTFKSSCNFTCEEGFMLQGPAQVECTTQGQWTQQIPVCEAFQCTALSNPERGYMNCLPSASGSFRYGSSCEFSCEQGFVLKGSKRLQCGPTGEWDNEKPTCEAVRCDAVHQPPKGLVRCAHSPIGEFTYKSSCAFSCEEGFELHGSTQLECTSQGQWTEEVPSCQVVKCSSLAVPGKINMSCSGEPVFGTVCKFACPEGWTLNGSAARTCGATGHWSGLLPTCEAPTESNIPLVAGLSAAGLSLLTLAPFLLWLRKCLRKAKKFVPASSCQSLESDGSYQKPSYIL
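System: HUVEC / Compound: single concentration / Signal: immunofluorescence imaging / Read-out: percent E-selectin-positive cells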
EWS-Fli block = EWS/Fli transcriptional activity inhibition. inhibition, % at 12.6 µM. AID 651661. A673 NR0B1-luciferase reporter, viability-normalised. 0.67% of 350,000 active;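 active means mean inhibition of at least 50% after viability correction, with every replicate also passing that limit; inconclusive means mean reaches 50% but only one of two replicates passes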;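 further: firefly luciferase signal divided by Alamar Blue viability fluorescence both relative to DMSO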
Each line names hits and unclear results; the compound was inactive in the other large screens. Hits are enriched below; roughly 2.4% of the tested compounds scored in any of these assays.

N/C(=N\OC(=O)c1ccc2ccccc2c1)c1ccccn1	LGR2 antag 97, EWS-Fli block 80 (no result: E-sel inducer)
COc1cc2sc3ccc(-c4ccc(N(C)C)nc4)cc3c(=O)c2cc1OC	none (no result: E-sel inducer)
CCn1nc(Cc2cccc3ccccc23)c(C#N)c1N	Ecoli rRNA inh -27
COc1ccc(CCNC(=O)CCN2C(=O)c3cccc4cccc(c34)C2=O)cc1OC	none
CCCc1cc(=O)oc2c3c(cc(OCC(=O)NCC4CCC(C(=O)O)CC4)c12)OC(C)(C)CC3 (stereo unspecified)	Ecoli rRNA inh -39 (no result: LGR2 antag, E-sel inducer)
C[C@H]1CN([C@@H](C)CO)C(=O)c2cccc(NC(=O)C3CC3)c2O[C@H]1CN(C)S(=O)(=O)c1cn(C)cn1	none
COc1ccc(NS(=O)(=O)c2cc([N+](=O)[O-])ccc2NN=Cc2ccccc2OCC(=O)O)cc1	Ecoli rRNA inh -32.3
CCCC#Cc1cnc2c(c1)C(=O)N([C@H](C)CO)C[C@H](C)[C@@H](CN(C)C(=O)Cc1cccnc1)O2	none
CSc1nc(C)c(Cc2c(F)cccc2Cl)c(=O)[nH]1	none (no result: E-sel inducer)
C[C@@H]1CCCCO[C@H](CN(C)Cc2ccc3c(c2)OCO3)[C@H](C)CN([C@@H](C)CO)C(=O)c2cc(NC(=O)Nc3ccc(C(F)(F)F)cc3)ccc2O1	EWS-Fli block 75.4
CC(C)Oc1ccc(C(=O)Nc2nc3ccccc3[nH]2)cc1	LGR2 antag 94, EWS-Fli block 81 (no result: E-sel inducer)
O=C(C[C@H]1C=C[C@@H](NC(=O)c2ccc3c(c2)OCO3)[C@@H](CO)O1)NCc1ccc(F)cc1	none (no result: EWS-Fli block)
COC(=O)/C=C/c1cccc([C@H]2[C@@H]3C=CC[C@@H](C)[C@@H]3C(=O)N2Cc2ccccc2)c1	Ecoli rRNA inh -19.0 (no result: E-sel inducer)
Cn1c(C(=O)Nc2ccc3c(c2)OCCO3)cc2sccc21	Ecoli rRNA inh -31.6 (no result: E-sel inducer)
O=C(N/N=C/c1ccco1)c1cccc([N+](=O)[O-])c1	none (no result: LGR2 antag)
CN(C)C(=O)C[C@H]1C=C[C@H](NC(=O)c2ccc(F)cc2)[C@H](CO)O1	none (no result: EWS-Fli block)
O=C(NCc1cccnc1)c1ccc(COc2ccccc2Br)o1	Ecoli rRNA inh -24 (no result: E-sel inducer)
COC1=CC(=O)c2nc(Cl)ccc2C1=O	LGR2 antag 80
O=C(COc1cccc(NC(=O)c2cccs2)c1)c1ccc(F)cc1	none (no result: E-sel inducer)
CCc1noc(C)c1C(=O)N1CCN(c2ccc([N+](=O)[O-])cc2)CC1	none
C[C@H]1CCCCO[C@H](CN(C)Cc2ccc(C(F)(F)F)cc2)[C@@H](C)CN([C@@H](C)CO)C(=O)c2cc(NC(=O)Nc3ccc4c(c3)OCO4)ccc2O1	none
Clc1nc(NCCc2ccccc2)c2cn[nH]c2n1	Ecoli rRNA inh -30
CN(CCO)c1cc(Sc2nc3ccccc3s2)c2nonc2c1[N+](=O)[O-]	EWS-Fli block 53 (no result: E-sel inducer)
Clc1ccc2c(c1)c1ccccc1n2CN1CCOCC1	Ecoli rRNA inh -32.8 (no result: E-sel inducer, EWS-Fli block)
Cc1noc(C)c1NC(=O)N[C@@H]1C=C[C@H](CC(=O)Nc2ccccc2)O[C@H]1CO	none
CCOC(=O)C1CCCN(CCC(C)c2ccccc2)C1 (stereo unspecified)	none (no result: E-sel inducer, EWS-Fli block)
Nc1ccc(N=Nc2ccccc2)c(N)n1	Ecoli rRNA inh -24
NCCCn1c(C(=O)c2cc(Cl)c(N)c(Cl)c2)c2ccc(C(F)(F)F)cc2[n+]1[O-]	none
COc1ccc(-c2cc(C(=O)N3CCCC3)no2)cc1OC	none
COC(=O)C1=C(C)NC(C)=C(C(=O)OC)C1C(=O)OCC(=O)N1c2ccccc2CC1C (stereo unspecified)	Ecoli rRNA inh -12
Cc1ccc(NC(=O)c2ccc3c(c2)OCCO3)cc1C	LGR2 antag 76.5 (no result: E-sel inducer)
COc1cc(NC2=Nc3cccc4cccc2c34)cc(OC)c1OC	none
O=C(N[C@H]1CC[C@@H](CCNC(=O)c2ccccc2F)O[C@H]1CO)c1ccc2c(c1)OCO2	none
COc1ccc(NC(=O)N(C)C[C@@H]2OCCCC[C@H](C)Oc3ccc(NC(=O)NC4CCCCC4)cc3C(=O)N([C@H](C)CO)C[C@@H]2C)cc1	LGR2 antag 57 (no result: E-sel inducer)
CCOc1ccc(/C=N/NC(=O)c2[nH]ncc2Br)c(O)c1	LGR2 antag inconclusive, Ecoli rRNA inh -34 (no result: E-sel inducer)
Cc1noc(C)c1S(=O)(=O)Nc1ccccc1Oc1ccccc1	Ecoli rRNA inh -22 (no result: E-sel inducer)
COc1ccc(Cl)cc1NC(=O)NCC1CCN(C(=O)OC(C)(C)C)CC1	Ecoli rRNA inh -20.4 (no result: E-sel inducer)
O=C(O)c1ccccc1NS(=O)(=O)c1ccc(NN=Cc2cccc(Cl)c2)c([N+](=O)[O-])c1	none
Oc1cc(O)cc(C=Cc2ccc(O)c(O)c2)c1	LGR2 antag inconclusive, Ecoli rRNA inh -29
Cc1ccc(-c2ccc3c(c2)O[C@H](CN(C)C(=O)C2CCCCC2)[C@H](C)CN([C@@H](C)CO)S3(=O)=O)cc1	none
COc1cc(/C=N/NC(=S)NC2CC3CCC2C3)ccc1O (stereo unspecified)	Ecoli rRNA inh -26 (no result: E-sel inducer)
CCCc1ccc(C(=O)O/N=C(\N)c2ccccn2)cc1	LGR2 antag 103, EWS-Fli block 88
C[C@@H]1CN([C@H](C)CO)C(=O)Cc2cc(NC(=O)CCC(F)(F)F)ccc2O[C@@H]1CN(C)Cc1ccc(Oc2ccccc2)cc1	none
C[C@@H]1CN([C@H](C)CO)C(=O)Cc2cc(NC(=O)NC3CCCCC3)ccc2O[C@@H]1CN(C)C	none
CCn1cc(C(=O)OCC(=O)Nc2ccc(C(C)C)cc2)c(=O)c2ccc(C)nc21	Ecoli rRNA inh -23
C=C1SC(Nc2c(C)cccc2C)=NC12CCCCC2	Ecoli rRNA inh -22 (no result: E-sel inducer)
O=C(N/N=C/c1ccc([N+](=O)[O-])o1)C(=O)Nc1ccc(C(=O)O)cc1	none
COc1cc(N(C)C)ccc1C=c1c2ccccc2n2c1cc(-c1ccccc1)[n+]2C	LGR2 antag 79, E-sel inducer 160
CCOc1cc(C(=O)NC(=S)Nc2ccc(Cl)c(C(=O)O)c2)cc(OCC)c1OCC	none (no result: E-sel inducer)
Oc1cccc(/C=N/Nc2cccc3cccnc23)c1	Ecoli rRNA inh -35 (no result: E-sel inducer)
c1ccc(CCNc2ccnc3cc4ccccc4cc23)cc1	LGR2 antag 107
Cc1nc(C)n(CC(O)COc2ccc3c(c2)CCC3)n1 (stereo unspecified)	none (no result: E-sel inducer)
Cc1ccc(NC(=O)c2ccc(S(=O)(=O)N3CCCCC3)cc2)cc1	none (no result: Ecoli rRNA inh, E-sel inducer, EWS-Fli block)
Cc1noc(C)c1S(=O)(=O)Nc1cccc2c1O[C@H](CN(C)C(=O)Nc1cccc3ccccc13)[C@H](C)CN([C@@H](C)CO)C2=O	none
